The text below walks through data of the RNAGym collection of RNA variant scans (doi:10.1126/science.aae0568).

This sample holds only a part of the variants without activity.

The chains are these.
B1: tRNA (parent)
chain: GUUCCGUUGGCGUAAUGGUAACGCGUCUCCCUCCUAAGGAGAAGACUGCGGGUUCGAGUCCCGUACGGAACG

In this data set the parent is B1. Nature of the data set: yeast fitness relative to wild type (ratio to wild type); higher = fitter; tRNA-Arg(CCU), competitive growth, 37 C, YPD. Put shortly: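 Gene amplicons from the start population and from each of six end populations were read by 100-nucleotide paired-end sequencing. Those end populations came from pooled Saccharomyces cerevisiae strains carrying tRNA-Arg(CCU) gene variants at the native locus, competed in YPD at 37°C for 24 hours. Fitness relative to wild type was worked out from changes in genotype frequencies. Genotypes needed ≥ 100 starting reads, and estimates < 0.5 were set to 0.5.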
GUUCCGUUGGCGGAAUGGUAACGCGUCUCCCUCCUGAGGAGAAGACUGCGGGUUCGAGUCCCGUACGGAACG [U13G A36G]: the yeast fitness was 0.913.
Consider GUUCCGUUGGCGUAAUGGUAACGCGUCUACCUCCUAUGGAGAAGACUGCGGGUUCGAGUCCCGUACGGAACG [C29A A37U], for which the yeast fitness was at most 0.5.
In the case of GUACCGUUGGCGUAAUGGUAACGCGUCUCCCUCCUAUCGAGAAGACUGCGGGUUCGAGUCCCGUACGGAACG [U3A A37U G38C], the yeast fitness is at most 0.5.
To GUUGCGUUGGCAUAAUGGUAACGCGUCUCUCUCCUAAGGAGAAGACUGCGGGUUCGAGUCCCAUACGCAACG [C4G G12A C30U G63A G68C] belongs 0.574; to GUUCCGUUGGCGUAAUGGUAACGCGUUUCCCUCCUAAGGAGAAGACUGCGGGUUCGCGUCCCGUACGGAACG [C27U A57C], 0.676; to GUUCCGUUGGCGUAAUGGUAAGGUGUCUCCCUCCUACGGAGAAGACUGCGCGUUUGAGUCCCGUACGGAUCG [C22G C24U A37C G51C C55U A70U], at most 0.5.
For GUUCCGUUUGCGUAAUGGUACCGCGUCUCCCUCCUAAGGAGUACACUGCGGGCUCGAGUCCCGUACGGAACG [G9U A21C A42U G44C U53C] the value was at most 0.5.
As to GAUCAGUUCGCGUAACGGUAACGCCUCUCCCUCCUAAGGAGAAGACUGCGGGUUCGAGUCCCGUCCGGAACG [U2A C5A G9C U16C G25C A65C], the yeast fitness was at most 0.5.
GUUCCGUUGGCGUAAUGGUAACGCGCCUCCCUCCUAAGGAGAAGACUGCGGGUUCGAGUCCCGUAGGCAACG [U26C C66G G68C]: the yeast fitness is at most 0.5.
For GUUCGGUUGGCGUAAUGGUAACGCGUCUCUCUCCUAAGGAGAAGACUGCGGGUUCGAGUCCCGUACGGAACG [C5G C30U] the value was 0.799; for GUUUCGUUGGCGUAGUGGUAAUGCGUCUCCCUCCUAAGGAGAAGACUGCGGGUUCGAGUCCCGUACGGAACG [C4U A15G C22U], 0.559; for GUUUCGUUGGCGUAAUGGUAACGUGUCUCCCUCCUAAGGAGAGGACUGCGCGUCCGAGUCCCGUACGGAACG [C4U C24U A43G G51C U54C], at most 0.5.
For the variant GUUCCGUAGGCGUAAUGGUAACGCGUCUCUCUCCUAAGGAGGAGACUGCGGGUUCGCGUCCCGUACGGAACG [U8A C30U A42G A57C], the yeast fitness is at most 0.5.
For GUUCCGUUGGCGUAAUGGUAACGCGUCUCCCUCCUCAGGAAAAGACUGCGGGCUCGAGUCCCGUACGGAACG [A36C G41A U53C] the value was 0.56; for GUUCCGUUGGCGUGAUGGUAACGCGUCUGCCUCCUAGGGAGAAGACUGCGGGUUCGAGUCCCGUACGGAACG [A14G C29G A37G], at most 0.5.
For GUUCCGUUGGCGUAAUGGUAACGCGUCUCCCUCCUAAGGCGAAGACUGCGGCUUCGAGUCCCGUACGGAACG [A40C G52C] the value was 0.685.
For GUUCCGUCGGCGUAAUGGUAAAGCGUCUCCCUCCUAAGGAGAAGAAUGCGGGUUCGAGUCCCGUUCGGAACG [U8C C22A C46A A65U] the value was at most 0.5; for GUUCAGUUGGCGUAAUGGUAACGCGUCUCCUUCCUAAGGAGAAGACUGCGGGUUUGAGUCCCGUACGGAACG [C5A C31U C55U], 0.6; for GUUCCGUUGGAGCGAUGGUAACGCGUCUCCCUCCUAAGGAGAACAAUGGGGGUUCGAGUCCCGUACGGAACG [C11A U13C A14G G44C C46A C49G], at most 0.5.
With GUUCAGUUGGCGAAAUGGUAACGCGUCUCCCUCCUAAGGAGAAGCCUGCGGGUUCGAGUCCCGUACGGCACG [C5A U13A A45C A69C], the yeast fitness came to 0.542.
To GUUUCGUUGGCGUAUUGGUAACGCGUCUCCCUCCUAAGGAGAAGCCUGCGGGUUCGAGUCCCGUACGGAACG [C4U A15U A45C] belongs 0.611; to GUUCCGAUGGCGUAAUGGUACCGCGUCUCCCUCCUAAGGAGAAGGCUGCGGGUUCGAGUCCCGUACGGAACG [U7A A21C A45G], 0.571.
Turning to GUUCCGUUGGCGUAAUGGUAACGCAUCUUCCUCCUAAGGAGAAGACUGCGGGUUCGAGUCCCGUACGGCACG [G25A C29U A69C], the yeast fitness came to 0.807.
In the case of GUUCCGUUGGCGUAAUGGUUACGCGUCUCCCUCCUAAGGAGUAGACUGCGGGUUCGAGUCCCGUACGGAACG [A20U A42U], the yeast fitness worked out at 0.742.
For GUUCUGUUGGCGUCUUAGUAACGCGCCUCCCUCCUAAGGAGUAGCCUGCGGGUUCGAGUCCCCUACGUAACG [C5U A14C A15U G17A U26C A42U A45C G63C G68U], the yeast fitness was at most 0.5.
In the case of GUUCCGUUGGCGUAAUGGUAACGCGUCUCCCUCCUAAGGAGAAGACUGCGGGAUCGAGUCCCGUACGGAGCG [U53A A70G], the yeast fitness is 0.594.
To GUUCCGUUGGCGUAAUGGUAACGCGUCUCCCUCCUAAGGAGAAGAAUGCGGGUUCGAGUCGCGUACGGAACG [C46A C61G] belongs 0.637; to GUUCCGUUGGCGUAAUGGUAACGCGUCUCCCUCCUUAGGAGAAGACUGAGGAUUCGAGUCCCGUACGGAACG [A36U C49A G52A], at most 0.5; to GUUACGUUGGCGUGAUGGUAACGUGUCUCCCGCCUAAGGAGAGGACUGCGGGUUCGAGUCCCGUAUGGAACG [C4A A14G C24U U32G A43G C66U], 0.573.
Take GUUCCGUUGGCGUAAUGGUAACGCGUCUCCCUCCUACGGAGAAGACCGCGGGUUCGAGUCCCGUACGGAACG [A37C U47C]: the yeast fitness turned out to be 0.81.
As to GUGCCGUUGGCGUAAUGGUAACGCGUCUCCCUCCUAAGGAGCAGACUGCGGGUUCGAGUCCCGUACCGAACG [U3G A42C G67C], the yeast fitness was at most 0.5.
Regarding GCUCCGUUGGCGCAAUGGUAACGCGUAUCCCUCCUAAGGAGAAGACUGCGGGUUCGACUCCCCUACGGAACG [U2C U13C C27A G58C G63C], the yeast fitness is at most 0.5.
As for GUUCCGUUGGCGUAAUGGUCACGCGUCUCCUUCCUAAGGGGAAGACUGCGGCUUCGAGUCCCGUACCGAACG [A20C C31U A40G G52C G67C], the yeast fitness was at most 0.5.
As for GAUCCGUUGGCGUAAUGGUAACGCGUCUCCUUCCUAAGGCGAAGACUGCGGGUUGGAGUCCCGUACGAUACG [U2A C31U A40C C55G G68A A69U], the yeast fitness was at most 0.5.
To GUUCCGUUGGCGUAAUGGUAACGCGUCUCCCACCUAAGGAGAAGACUGCGGGUUCGAGUCUCGUACGGAACG [U32A C61U] belongs 0.855; to GUUCCGUUGGCGUAAUGGUAACGAGUCUCCCUCCUAAGGAGAAGACUGAGGGUUCCAGUCCCGUACGCAACG [C24A C49A G56C G68C], at most 0.5; to GUUCCGUUGGCGCAAUGGUAACGCGUCUUCCUCCUAAGGAGAAGACUGCGGGUUCGAGUCCCGUACGGAACG [U13C C29U], 0.831.
Take GUUCCGUUGGCGUAAUGGUAACGCGUCUCCGUCUUAAGGCGAAGACUGCGGGUUCGAGUCCCGUAAGGAACG [C31G C34U A40C C66A]: the yeast fitness was at most 0.5.
